Results from ChEMBL document CHEMBL1128590, “erbB-2 oncogene inhibition by geldanamycin derivatives: synthesis, mechanism of action, and structure-activity relationships” (J Med Chem, 1995).

Legend:
[1] = tested on: SK-BR-3; test: In vitro inhibition of p185 erbB-2 oncoprotein in human breast cancer SK-BR-3 cells; assay type: functional, cell-based
Procedure, shortened: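 Cellular assay with read-out as depletion of p185 erbB-2 protein after drug treatment of the cells. This depletion tracks inhibition of p185 autophosphorylation.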

[2] = tested on: Mus musculus; test: In vivo inhibition of p185 phosphotyrosine in nu/nu nude mice bearing Fisher rat embryo cells transfected with human erbB-2 at 200 mg/kg; assay type: functional
Procedure, shortened: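 Nude CD-1 (nu/nu) mice bearing subcutaneous FRE/erbB-2 tumours were dosed ip at 200 mg/kg at days 12-14 (~1 cm tumours). Tumours were removed 3 h later and extracted for p185 phosphotyrosine. The value is percent inhibition.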

[3] = tested on: Mus musculus; test: In vivo inhibition of p185 phosphotyrosine in nu/nu nude mice bearing Fisher rat embryo cells transfected with human erbB-2 at 400 mg/kg; assay type: functional
Procedure, shortened: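 FRE/erbB-2 cells were implanted subcutaneously in CD-1 (nu/nu) mice. At days 12-14 (~1 cm) the mice received 400 mg/kg ip. After 3 h, tumours were excised and extracted to isolate p185 phosphotyrosine. The value is percent inhibition.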

| IC50 [1] | SMILES | inhibition in vivo at 200 mg/kg [2] | inhibition in vivo at 400 mg/kg [3] |
| --- | --- | --- | --- |
| 140 nM | CO[C@H]1/C=C\C=C(/C)C(=O)NC2=CC(=O)C(N)=C(C[C@@H](C)C[C@H](OC)[C@@H](F)[C@@H](C)/C=C(\C)[C@@H]1OC(N)=O)C2=O | 46% | – |
| – | CO[C@H]1C[C@H](C)CC2=C(N3CCC3)C(=O)C=C(NC(=O)/C(C)=C/CC[C@H](OC)[C@@H](OC(N)=O)/C(C)=C/[C@H](C)[C@H]1O)C2=O | – | 44% |
| 70 nM | CO[C@H]1/C=C\C=C(/C)C(=O)NC2=CC(=O)C(N3CCC3)=C(C[C@@H](C)C[C@H](OC)[C@H](OC(C)=O)[C@@H](C)/C=C(\C)[C@@H]1OC(N)=O)C2=O | 78% | – |
| – | CO[C@H]1/C=C\C=C(/C)C(=O)NC2=CC(=O)C(N)=C(C[C@@H](C)C[C@H](OC)[C@H](O)[C@@H](C)/C=C(\C)[C@@H]1OC(N)=O)C2=O | – | 59% |
